Measured values reported in ChEMBL document CHEMBL1142938 (J Med Chem, 2007).

Molecular target: T1, Adenosine receptor A1 (Homo sapiens, UniProt P30542)
T1 sequence (P30542 whole entry): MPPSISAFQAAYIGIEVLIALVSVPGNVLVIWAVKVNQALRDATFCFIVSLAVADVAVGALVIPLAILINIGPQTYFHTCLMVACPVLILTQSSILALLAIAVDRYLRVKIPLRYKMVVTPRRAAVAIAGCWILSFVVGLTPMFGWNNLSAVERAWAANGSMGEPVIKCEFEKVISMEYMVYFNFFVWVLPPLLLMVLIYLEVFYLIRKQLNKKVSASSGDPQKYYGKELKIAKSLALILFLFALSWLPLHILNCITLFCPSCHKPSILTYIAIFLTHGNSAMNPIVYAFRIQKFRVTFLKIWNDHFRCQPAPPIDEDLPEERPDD
Experiment: Displacement of [3H]CCPA from human recombinant adenosine A1 receptor expressed in CHO cells
Format: cell-based

Going from `CCNC(=O)[C@H]1O[C@@H](n2cnc3c(NOC)nc(I)nc32)[C@H](O)[C@@H]1O` to `CNC(=O)[C@H]1O[C@@H](n2cnc3c(NOC)nc(I)nc32)[C@H](O)[C@@H]1O`, the Ki rises from 53 nM to 153 nM (2.9-fold). The first binds more tightly here.

Compared with `C#Cc1nc(NOC)c2ncn([C@@H]3O[C@H](CO)[C@@H](O)[C@H]3O)c2n1`, `CONc1nc(C#Cc2ccccc2)nc2c1ncn2[C@@H]1O[C@@H](CO)[C@@H](O)[C@H]1O` is 48-fold higher in Ki: 25 nM for the first, 1210 nM for the second. The first binds more tightly here.

Compared with `CCNC(=O)[C@H]1O[C@@H](n2cnc3c(NOC)nc(C#Cc4ccc(C)cc4)nc32)[C@H](O)[C@@H]1O`, `CCCCCc1ccc(C#Cc2nc(NOC)c3ncn([C@@H]4O[C@H](C(=O)NCC)[C@@H](O)[C@H]4O)c3n2)cc1` is 2.9-fold higher in Ki: 1420 nM for the first, 4090 nM for the second. The first binds more tightly here.

Going from `CCNC(=O)[C@H]1O[C@@H](n2cnc3c(NOC)nc(C#Cc4ccccn4)nc32)[C@H](O)[C@@H]1O` to `CNC(=O)[C@H]1O[C@@H](n2cnc3c(NOC)nc(C#Cc4ccccc4)nc32)[C@H](O)[C@@H]1O`, the Ki rises from 175 nM to 9140 nM (52-fold).

In the case of `CCCCCc1ccc(C#Cc2nc(NOC)c3ncn([C@@H]4O[C@H](C(=O)NC)[C@@H](O)[C@H]4O)c3n2)cc1`, the Ki is reported as 48100 nM.

Molecular target: Adenosine receptor A2a (Homo sapiens, UniProt P29274)
Sequence (P29274 whole entry): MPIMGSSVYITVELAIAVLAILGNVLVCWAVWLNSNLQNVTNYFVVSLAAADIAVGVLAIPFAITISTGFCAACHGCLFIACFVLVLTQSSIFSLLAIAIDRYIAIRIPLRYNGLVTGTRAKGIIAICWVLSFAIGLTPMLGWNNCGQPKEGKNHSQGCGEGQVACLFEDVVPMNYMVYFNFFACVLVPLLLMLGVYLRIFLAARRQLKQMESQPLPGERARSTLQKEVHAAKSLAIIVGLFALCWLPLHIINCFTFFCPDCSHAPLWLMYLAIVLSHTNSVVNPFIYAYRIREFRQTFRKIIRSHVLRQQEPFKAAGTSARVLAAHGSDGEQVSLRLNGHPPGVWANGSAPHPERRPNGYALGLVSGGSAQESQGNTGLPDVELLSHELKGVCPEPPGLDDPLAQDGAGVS
Experiment: Displacement of [3H]NECA from human recombinant adenosine A2A receptor expressed in CHO cells
Format: cell-based
Procedure, shortened: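 Competition binding with [3H]NECA at 30 nM on stably transfected CHO cells. Nonspecific binding defined with 1 mM theophylline. Dissociation constants (Ki) obtained by nonlinear curve fitting.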

Going from `CCNC(=O)[C@H]1O[C@@H](n2cnc3c(NOC)nc(I)nc32)[C@H](O)[C@@H]1O` to `CNC(=O)[C@H]1O[C@@H](n2cnc3c(NOC)nc(I)nc32)[C@H](O)[C@@H]1O`, the Ki rises from 5290 nM to 12100 nM (2.3-fold).

`C#Cc1nc(NOC)c2ncn([C@@H]3O[C@H](CO)[C@@H](O)[C@H]3O)c2n1` and `CONc1nc(C#Cc2ccccc2)nc2c1ncn2[C@@H]1O[C@@H](CO)[C@@H](O)[C@H]1O` are within 1.5-fold of each other in Ki: 3140 nM for the first, 4290 nM for the second.

Going from `CCNC(=O)[C@H]1O[C@@H](n2cnc3c(NOC)nc(C#Cc4ccc(C)cc4)nc32)[C@H](O)[C@@H]1O` to `CCCCCc1ccc(C#Cc2nc(NOC)c3ncn([C@@H]4O[C@H](C(=O)NCC)[C@@H](O)[C@H]4O)c3n2)cc1`, the Ki rises from 4600 nM to 27100 nM (5.9-fold).

Compared with `CCNC(=O)[C@H]1O[C@@H](n2cnc3c(NOC)nc(C#Cc4ccccn4)nc32)[C@H](O)[C@@H]1O`, `CNC(=O)[C@H]1O[C@@H](n2cnc3c(NOC)nc(C#Cc4ccccc4)nc32)[C@H](O)[C@@H]1O` is 2.5-fold higher in Ki: 6460 nM for the first, 16300 nM for the second.

For `CCCCCc1ccc(C#Cc2nc(NOC)c3ncn([C@@H]4O[C@H](C(=O)NC)[C@@H](O)[C@H]4O)c3n2)cc1`, the Ki was 31700 nM.

Molecular target: T2, Adenosine receptor A3 (Homo sapiens, UniProt P0DMS8)
T2 sequence (P0DMS8 whole entry): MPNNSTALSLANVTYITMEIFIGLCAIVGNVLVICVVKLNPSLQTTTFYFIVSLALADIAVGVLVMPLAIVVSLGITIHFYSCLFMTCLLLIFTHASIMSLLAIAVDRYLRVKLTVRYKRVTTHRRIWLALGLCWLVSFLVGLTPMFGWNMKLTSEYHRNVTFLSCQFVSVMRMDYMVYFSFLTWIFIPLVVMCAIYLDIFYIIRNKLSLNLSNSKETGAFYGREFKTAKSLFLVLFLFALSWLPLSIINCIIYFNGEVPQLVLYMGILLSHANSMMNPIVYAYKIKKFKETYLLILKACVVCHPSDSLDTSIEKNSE
Experiment: Displacement of [3H]NECA from human recombinant adenosine A3 receptor expressed in CHO cells
Format: cell-based
Procedure, shortened: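 [3H]NECA used at 10 nM as radioligand in competition experiments, stably transfected CHO cells. Nonspecific binding defined with 1 mM theophylline. Ki from nonlinear curve fitting.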

First: CCNC(=O)[C@H]1O[C@@H](n2cnc3c(NOC)nc(I)nc32)[C@H](O)[C@@H]1O
Second: CNC(=O)[C@H]1O[C@@H](n2cnc3c(NOC)nc(I)nc32)[C@H](O)[C@@H]1O
The Ki of the first is 1.6-fold higher: 2.8 nM for the first, 1.7 nM for the second. The second binds more tightly here.

First: C#Cc1nc(NOC)c2ncn([C@@H]3O[C@H](CO)[C@@H](O)[C@H]3O)c2n1
Second: CONc1nc(C#Cc2ccccc2)nc2c1ncn2[C@@H]1O[C@@H](CO)[C@@H](O)[C@H]1O
The Ki of the first is 6.1-fold higher: 23 nM for the first, 3.8 nM for the second.

Going from `CCNC(=O)[C@H]1O[C@@H](n2cnc3c(NOC)nc(C#Cc4ccc(C)cc4)nc32)[C@H](O)[C@@H]1O` to `CCCCCc1ccc(C#Cc2nc(NOC)c3ncn([C@@H]4O[C@H](C(=O)NCC)[C@@H](O)[C@H]4O)c3n2)cc1`, the Ki rises from 6.8 nM to 68 nM (10-fold).

`CCNC(=O)[C@H]1O[C@@H](n2cnc3c(NOC)nc(C#Cc4ccccn4)nc32)[C@H](O)[C@@H]1O` and `CNC(=O)[C@H]1O[C@@H](n2cnc3c(NOC)nc(C#Cc4ccccc4)nc32)[C@H](O)[C@@H]1O` are within 1.5-fold of each other in Ki: 1.6 nM for the first, 1.9 nM for the second.

In the case of `CCCCCc1ccc(C#Cc2nc(NOC)c3ncn([C@@H]4O[C@H](C(=O)NC)[C@@H](O)[C@H]4O)c3n2)cc1`, the Ki is reported as 55 nM.

Molecular target: Adenosine receptors; A1 & A3 (Homo sapiens) (UniProt P30542+P0DMS8)
Experiment: Selectivity for human adenosine A3 receptor over human adenosine A1 receptor
Format: protein assay

First: CCNC(=O)[C@H]1O[C@@H](n2cnc3c(NOC)nc(I)nc32)[C@H](O)[C@@H]1O
Second: CNC(=O)[C@H]1O[C@@H](n2cnc3c(NOC)nc(I)nc32)[C@H](O)[C@@H]1O
The Ratio Ki of the first is lower: 19 for the first, 90 for the second.

Compared with `C#Cc1nc(NOC)c2ncn([C@@H]3O[C@H](CO)[C@@H](O)[C@H]3O)c2n1`, `CONc1nc(C#Cc2ccccc2)nc2c1ncn2[C@@H]1O[C@@H](CO)[C@@H](O)[C@H]1O` is higher in Ratio Ki: 1 for the first, 318 for the second.

First: CCNC(=O)[C@H]1O[C@@H](n2cnc3c(NOC)nc(C#Cc4ccc(C)cc4)nc32)[C@H](O)[C@@H]1O
Second: CCCCCc1ccc(C#Cc2nc(NOC)c3ncn([C@@H]4O[C@H](C(=O)NCC)[C@@H](O)[C@H]4O)c3n2)cc1
The Ratio Ki of the first is higher: 209 for the first, 60 for the second.

Compared with `CCNC(=O)[C@H]1O[C@@H](n2cnc3c(NOC)nc(C#Cc4ccccn4)nc32)[C@H](O)[C@@H]1O`, `CNC(=O)[C@H]1O[C@@H](n2cnc3c(NOC)nc(C#Cc4ccccc4)nc32)[C@H](O)[C@@H]1O` is higher in Ratio Ki: 109 for the first, 4800 for the second.

`CCCCCc1ccc(C#Cc2nc(NOC)c3ncn([C@@H]4O[C@H](C(=O)NC)[C@@H](O)[C@H]4O)c3n2)cc1` was tested, and the Ratio Ki was 874.

Molecular target: Adenosine receptors; A2a & A3 (Homo sapiens) (UniProt P0DMS8+P29274)
Experiment: Selectivity for human adenosine A3 receptor over human adenosine A2A receptor
Format: protein assay

Going from `CCNC(=O)[C@H]1O[C@@H](n2cnc3c(NOC)nc(I)nc32)[C@H](O)[C@@H]1O` to `CNC(=O)[C@H]1O[C@@H](n2cnc3c(NOC)nc(I)nc32)[C@H](O)[C@@H]1O`, the Ratio Ki rises from 1900 to 7100.

First: C#Cc1nc(NOC)c2ncn([C@@H]3O[C@H](CO)[C@@H](O)[C@H]3O)c2n1
Second: CONc1nc(C#Cc2ccccc2)nc2c1ncn2[C@@H]1O[C@@H](CO)[C@@H](O)[C@H]1O
The Ratio Ki of the first is lower: 136 for the first, 1100 for the second.

Compared with `CCNC(=O)[C@H]1O[C@@H](n2cnc3c(NOC)nc(C#Cc4ccc(C)cc4)nc32)[C@H](O)[C@@H]1O`, `CCCCCc1ccc(C#Cc2nc(NOC)c3ncn([C@@H]4O[C@H](C(=O)NCC)[C@@H](O)[C@H]4O)c3n2)cc1` is lower in Ratio Ki: 676 for the first, 399 for the second.

Compared with `CCNC(=O)[C@H]1O[C@@H](n2cnc3c(NOC)nc(C#Cc4ccccn4)nc32)[C@H](O)[C@@H]1O`, `CNC(=O)[C@H]1O[C@@H](n2cnc3c(NOC)nc(C#Cc4ccccc4)nc32)[C@H](O)[C@@H]1O` is higher in Ratio Ki: 4000 for the first, 8600 for the second.

In the case of `CCCCCc1ccc(C#Cc2nc(NOC)c3ncn([C@@H]4O[C@H](C(=O)NC)[C@@H](O)[C@H]4O)c3n2)cc1`, the Ratio Ki is reported as 576.

Molecular target: T3, Adenosine receptor A3 (Homo sapiens) (UniProt P0DMS8)
T3 sequence (whole entry): T2 sequence (P0DMS8 whole entry)
Experiment: Activity at human adenosine A3 receptor assessed as inhibition of forskolin-stimulated cAMP production in CHO cells
Format: functional, cell-based
Set-up: concentration or dose not given beside the values

Compared with `CONc1nc(C#Cc2ccccc2)nc2c1ncn2[C@@H]1O[C@@H](CO)[C@@H](O)[C@H]1O`, `CNC(=O)[C@H]1O[C@@H](n2cnc3c(NOC)nc(C#Cc4ccccc4)nc32)[C@H](O)[C@@H]1O` is lower in Activity: 81% for the first, 38% for the second.
